Test results as given in ChEMBL document CHEMBL1143599, “Design, synthesis, and antiviral activity of adenosine 5'-phosphonate analogues as chain terminators against hepatitis C virus” (J Med Chem, 2005).

Columns and labels:
Assay type in all cases: functional
[1] = test system: Nc1ncnc2c1ncn2[C@@H]1O[C@H](COP(=O)(O)OP(=O)(O)OP(=O)(O)O)[C@@H](O)[C@H]1O; assay: Steady-state kinetic constant for Hepatitis C Virus NS5BRdRp; details: Hepacivirus hominis
How it was run: (§1)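 HCV NS5B, C-terminal His-tag with 21-residue truncation, 1 µM. Template 5′-AAAAAAAUGC-3′ and [5′-33P]GpC primer each at 20 µM. Buffer 50 mM HEPES pH 7.3, 10 mM DTT, 5 mM MgCl2; 15 min at 30 °C. Substrate varied from Km/2 to 10Km; EDTA quench, denaturing urea-PAGE. Initial velocities fitted to Michaelis-Menten for Km and Vmax; efficiency taken as Vmax/Km.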

[2] = test system: Nc1ncnc2c1ncn2[C@@H]1O[C@H](COP(=O)(O)OP(=O)(O)OP(=O)(O)O)[C@@H](O)[C@H]1O; assay: Incorporation efficiency for Hepatitis C Virus NS5BRdRp; details: Hepacivirus hominis; how it was run: as §1
[3] = biological target: RNA-directed RNA polymerase (Hepacivirus hominis) (UniProt O39930); assay: Ratio of steady state kinetic constant and incorporation efficiency for Hepatitis C Virus NS5BRdRp; how it was run: as §1

| Molecule | Km [1] [µM] | Vmax [2] [µM/min] | Ratio [3] |
| --- | --- | --- | --- |
| RNA-directed RNA polymerase (Hepacivirus hominis), O39930 | 133 | 0.23 |  |
| Nc1ncnc2c1ncn2[C@@H]1O[C@H](CCP(=O)(O)OP(=O)(O)OP(=O)(O)O)[C@@H](O)[C@H]1O |  |  | 0.00019 |
| Nc1ncnc2c1ncn2[C@@H]1O[C@H](OCP(=O)(O)OP(=O)(O)OP(=O)(O)O)[C@@H](O)[C@H]1O |  |  | 1.2e-05 |
| Nc1ncnc2c1ncn2[C@@H]1O[C@H](COP(=O)(O)OP(=O)(O)OP(=O)(O)O)[C@@H](O)[C@H]1O |  |  | 0.0017 |
